Hits are enriched below; roughly 6.1% of the tested compounds scored in any of these assays.
WT yeast gro inh = growth inhibition of WT yeast, mitochondrial fusion screen | mitochondrial fusion phenotypic screen, WT strain | inhibition, % at 10 µM | actives 2.1% (n = 190,000); in the data active = inhibition above about 58%; tested in S. cerevisiae
Yeast growth inh = yeast BB579 growth reduction in restrictive medium; inhibition, % at 10 µM; actives 0.51% (n = 140,000); S. cerevisiae BB579 growth, OD615, 48 h; AID 804;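 active = inhibition above a set limit, 3 SD over the mean compound inhibition, cut at about 44% in these data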
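Assay system – yeast BB579 (DeaD) · Dosing – single compound dose of 10 µM, 0.25% DMSO final · Detection – OD615 turbidity measurement · Buffer or medium – CSMM-D restrictive synthetic medium containing dextrose (glucose) · Benchmarks – positive control amphotericin B 10 µg/mL · Incubation – 48 h exposure, 30 °C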
Yeast lifespan up = extends the lifespan of yeast | AID 775 | S. cerevisiae growth with nicotinamide, OD615; deaD strain in restrictive glucose medium | actives 0.68% (n = 130,000) | inhibition of the nicotinamide effect, % at 10 µM;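 active = inhibition above a set limit, placed 3 SD over the median of all compounds, cut at about 26% in these data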;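 also: 0% = nicotinamide-treated wells and 100% = cells grown without nicotinamide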
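System: DeaD-strain S. cerevisiae / Buffer or medium: CSMM-D, restrictive glucose (dextrose) synthetic minimal medium / Probe or stimulus: nicotinamide, 1.5 mM, co-present with compound / Compound: one concentration, 10 µM, DMSO 0.25% / Incubation: 48 h compound exposure at 30 °C, humidified / Technique: optical density (absorbance) at 615 nm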
Measles CPE = protection of cells from measles virus. Measles virus-infected cells, CPE protection, absorbance. protection (pct of control), % at 4 µM. actives 1.5% (n = 140,000). AID 841; in the data active = protection mostly above about 24%, no sharp cut-off; inactive = mostly below about 26%
hDAT+cocaine = human DAT dopamine uptake with cocaine, either direction | LLC-PK1 hDAT cells, [14C]-dopamine uptake with cocaine IC80; actives deviate in either direction | B-score at 10 µM | actives 1.3% (n = 110,000);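 active = Z score or B-score, a plate-position-corrected score, falls beyond the plate's 99.7% confidence bounds, in either direction; inactive = both scores lie inside the 99.7% bounds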;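 also: scored against the spread of the other compound wells on the same plate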
Target sequence (Q01959 whole entry, looked up): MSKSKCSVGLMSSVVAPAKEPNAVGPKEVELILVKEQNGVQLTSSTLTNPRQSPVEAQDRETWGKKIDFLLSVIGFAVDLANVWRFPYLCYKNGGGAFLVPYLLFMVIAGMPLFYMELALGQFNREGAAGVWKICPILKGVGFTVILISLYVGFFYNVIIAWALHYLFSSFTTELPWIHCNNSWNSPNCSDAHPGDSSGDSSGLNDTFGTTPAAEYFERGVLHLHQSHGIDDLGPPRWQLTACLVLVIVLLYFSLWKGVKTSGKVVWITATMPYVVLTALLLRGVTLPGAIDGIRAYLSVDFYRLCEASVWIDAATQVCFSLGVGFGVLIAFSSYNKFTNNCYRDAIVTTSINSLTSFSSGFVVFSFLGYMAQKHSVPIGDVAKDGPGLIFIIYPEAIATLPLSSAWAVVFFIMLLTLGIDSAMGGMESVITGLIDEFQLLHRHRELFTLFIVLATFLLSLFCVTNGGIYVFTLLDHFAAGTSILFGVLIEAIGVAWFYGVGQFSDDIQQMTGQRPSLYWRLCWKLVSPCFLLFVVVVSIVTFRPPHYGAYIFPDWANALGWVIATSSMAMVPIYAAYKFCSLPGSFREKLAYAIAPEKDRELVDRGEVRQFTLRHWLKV
RAM network inh = yeast RAM network inhibition; S. cerevisiae dse1pr::URA3 reporter, 5-FOA growth OD615, 2 d; analog-sensitive cbk1-as2 kinase mutant strain; inhibition, % at 50 µM; actives 1.8% (n = 190,000);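 active = inhibition above a set limit, 3 SD over mean compound inhibition, cut at about 8.4% in these data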;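 also: 0% = DMSO-only wells with no growth and 100% = 10 µM 1-NA-PP1 full growth; inhibition rescues growth on 5-FOA so higher OD means more RAM inhibition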
An asterisk follows results filed as active; nt = no result shown.

SMILES | WT yeast gro inh | Yeast growth inh | Yeast lifespan up | Measles CPE | hDAT+cocaine | RAM network inh
COc1ccc(C(C)=O)cc1CSc1nc2ccccc2c(=O)n1-c1ccccc1 | 33 | -38 | 2 | 4 | nt | 2
CC1CCCCN1C(=S)Nc1ccc2nc3n(c(=O)c2c1)CCCCC3 (stereo not given) | 5 | -52 | 56* | 12 | nt | 2
O=C(NC1CCCCC1)c1sc(=S)n2c1[nH]c(=O)c1ccccc12 | 64* | -14 | 4 | 7 | 0.096 | 8
Cn1c(CCc2ccccc2)n[nH]c1=S | 0 | nt | nt | nt | nt | 3
CCn1ncc(/C=C/C(=O)Nc2c(C)nn(Cc3ccc(Cl)cc3Cl)c2C)c1C | -6 | -18 | -13 | 1 | 0.71 | 0
O=c1c2ccccc2nnn1Cc1ccccn1 | 9 | 13 | -9 | 63* | -1.3 | 0
CCC(C)NC(=O)c1cn(C)c(=O)c2cc(OC)c(OC)cc12 (stereo not given) | -6 | -71 | -8 | 5 | 0.023 | 1
CCOC(=O)C(=O)N1CCN(c2ccccc2OC)CC1 | 6 | nt | nt | nt | nt | 1
C(=N\Nc1nc(Nc2ccccc2)nc(Nc2ccccc2)n1)/c1ccncc1 | -20 | nt | nt | nt | nt | 1
C=CCN(CC=C)c1cnn(-c2nc3ccccc3[nH]2)c(=O)c1Cl | 12 | -43 | 10 | 7 | -0.72 | 1
CC1=[N+](C)N(c2ccccc2)C(=O)C1N=Cc1c(Cl)cccc1Cl (stereo not given) | -3 | -8 | 35* | 31 | nt | 0
Cc1nnn(-c2nonc2N)c1C(=O)NNC(=O)c1ccc(Cl)c(Cl)c1 | -30 | nt | nt | nt | nt | 2
Clc1ccc(C(c2nnnn2C2CCCC2)N2CCSCC2)cc1 (stereo not given) | 8 | -10 | -9 | 4 | 0.1 | -1
O=C(NNS(=O)(=O)c1ccccc1)C(O)(c1ccccc1)c1ccccc1 | -6 | 1 | 1 | 63* | nt | 3
COc1ccc(/C=C/C(=O)c2ccccc2)cc1COc1ccccc1F | 43 | -35 | 2 | 39 | -0.52 | 10*
COc1ccc(NS(=O)(=O)c2ccc(Cl)c(C(=O)O)c2)cc1S(=O)(=O)N1CCCCC1 | 0 | nt | nt | nt | nt | 0
O=C(O)c1cc(-c2ccc(Cl)cc2)n[nH]1 | 6 | -68 | -6 | 35* | -0.69 | 1
COC(=O)C1=C(C)NC2=C(C(=O)CC(C)(C)C2)C1c1cn(Cc2ccc(Br)cc2)nc1-c1ccccc1 (stereo not given) | 70* | -12 | -9 | 21 | 0.82 | 6
O=Cc1ccc(OCc2nnsc2Cl)cc1 | -11 | nt | nt | nt | nt | 2
COC(=O)C1(C)Nc2ccccc2C(=O)N1c1ccccc1C (stereo not given) | 3 | -16 | -2 | 41* | 0.89 | 0
c1ccc(-c2csc3ncnc(NCC4COc5ccccc5O4)c23)cc1 (stereo not given) | 72* | -36 | -1 | 19 | nt | 6
NNc1nc2ccc(Cl)cc2s1 | 36 | -31 | -8 | 14 | nt | -1
CC(=O)c1ccc(NC(=S)NN2C(C)CCCC2C)cc1 (stereo not given) | -7 | nt | nt | nt | nt | 3
CSc1cccc(NC(=O)CN(C)S(=O)(=O)c2ccc(C)cc2)c1 | 34 | -18 | -5 | 6 | 1.7 | 1
Cc1cc(C)c(CSc2ncnc3nc[nH]c23)c(C)c1 | 69* | nt | nt | nt | nt | 2
SMILES | WT yeast gro inh | Yeast growth inh | Yeast lifespan up | Measles CPE | hDAT+cocaine | RAM network inh
Cn1c(=O)c2ncn(CC(=O)Nc3nc(-c4ccc(Cl)cc4)cs3)c2n(C)c1=O | -2 | nt | nt | nt | nt | 6
C/C(=N/O)c1ccccn1 | 2 | nt | nt | nt | -4.6* | 1
COc1ccc(/C=c2\s/c(=C/C(=O)c3ccc(C)cc3)[nH]c2=O)cc1OC | -6 | -42 | -4 | 10 | nt | 4
N#Cc1cccc(C(c2nnnn2Cc2ccccc2)N2CCCC2)c1 (stereo not given) | 19 | -57 | -6 | 8 | 0.047 | 2
NC(=O)c1ccsc1NC(=O)c1ccc2c(c1)CCCC2 | 70* | -15 | -6 | 19 | 0.51 | 2
O=C(COn1nnc2ccccc21)N1CCN(Cc2ccccc2)CC1 | -12 | nt | nt | nt | nt | 0
CC(Oc1cc(Cl)ccc1Cl)C(=O)N/N=C\c1ccnn1C (stereo not given) | 13 | -11 | -5 | 8 | nt | 1
O=C(CN1/C(=C(/O)c2ccccc2)C(=O)c2ccccc2S1(=O)=O)c1ccccc1 | 64* | 12 | 12 | 5 | -0.4 | 2
CCOc1ccc(Oc2c(/C=N/NC(N)=O)c(C)nn2-c2ccccc2)cc1 | 27 | -18 | -6 | 5 | nt | 0
CCCCN(C)CCCNC(=O)c1cc(=O)[nH]c2ccc(S(=O)(=O)N3CCCCC3C)cc12 (stereo not given) | -18 | nt | nt | nt | nt | 0
N#C/C(=N\Nc1ccccc1)C(=N)N1CCOCC1 | 0 | -41 | -2 | 74* | nt | 3
CS(=O)(=O)N(CC(=O)N1CCCCC1)c1cccc(F)c1 | 0 | nt | nt | nt | nt | 2
CCSc1nc2ccccc2n1S(=O)(=O)c1ccccc1 | 4 | 46* | -11 | 14 | 0.5 | 1
Cc1c(C(=O)c2ccc(Cl)cc2Cl)cnc2cc3c(cc12)OCO3 | 50 | -53 | nt | 3 | -8.5* | -1
C=C(CCC(=O)c1ccccc1)C(=O)c1ccccc1 | 25 | -29 | 31* | 6 | nt | -2
Cc1ccc(-n2nc(C)c3c2OC(N)=C(C#N)C3c2ccco2)cc1 (stereo not given) | 14 | -58 | 28 | 3 | 0.46 | 0
C=CCNC(=S)Nc1cc(C)ccn1 | 13 | nt | nt | nt | nt | 0
OCCCCNCc1ccc(OCc2ccc(Cl)cc2Cl)cc1 | 32 | 8 | -21 | nt | 0.69 | 1
COc1ccc(CNCc2cccc(Oc3ccccc3)c2)cc1 | 43 | nt | nt | nt | nt | 1
CCOc1ccc(CCNC(=O)c2cc3sccc3n2CC)cc1OCC | 4 | -25 | 2 | 12 | 1.1 | 9.0*
c1csc(C(c2nnnn2C2CCCCC2)N2CCCC3(CCCCC3)C2)c1 (stereo not given) | 62* | -20 | nt | 6 | nt | 3
O=C(N/N=C/c1cccc(F)c1)c1c(O)c2ccccc2[nH]c1=O | 16 | -34 | 52* | 7 | nt | 1
CCOC(=O)C1=C(Cc2ccc(F)cc2)C(=O)c2ccccc2C1=O | 16 | -10 | 7 | 11 | -0.026 | 6

Source: PubChem (several laboratories)
